Source: ChEMBL document CHEMBL2346611, “Preliminary structure-activity relationships and biological evaluation of novel antitubercular indolecarboxamide derivatives against drug-susceptible and drug-resistant Mycobacterium tuberculosis strains” (J Med Chem, 2013)
In brackets after ≈: the same amount, converted by molar mass. Activity calls are given as the source filed them. The rule behind the calls is not given here.

What was measured:
[1] = tested on: Mycobacterium tuberculosis; experiment: Antitubercular activity against Mycobacterium tuberculosis H37Rv by microplate Alamar Blue assay; type: functional
Outline: (§1)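 Mycobacterium tuberculosis strains were used: H37Rv, and clinical strains from KwaZulu-Natal (MDR KZN494 and V2475; XDR TF274 and R506). Growth was read by microplate Alamar Blue assay. MIC is the lowest drug concentration giving at least a 90% reduction of the bacterial growth signal. Values are the average of three individual measurements.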

[2] = Selectivity index, ratio of IC50 for african green monkey vero cells to MIC90 for Mycobacterium tuberculosis H37Rv; type: functional
[3] = tested on: Mycobacterium tuberculosis; experiment: Ratio of isoniazid MIC to compound MIC for Mycobacterium tuberculosis H37Rv; type: functional
[4] = tested on: Mycobacterium tuberculosis; experiment: Antitubercular activity against Mycobacterium tuberculosis H37Rv in 300 mg/kg, po dosed Balb/c mouse serum measured after 7 days by serum inhibition titration based microplate Alamar Blue assay; type: functional, organism-based; set-up: dose 300 mg/kg
Outline: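 Six-week-old female BALB/c mice got a single oral gavage of 100 or 300 mg/kg, ground to a suspension in 0.5% carboxymethyl cellulose. Controls were isoniazid 10 mg/kg and vehicle. Cardiac blood was taken at 15, 30 and 60 min and serum separated. Serum was two-fold serially diluted, 10^4 CFU H37Rv added, incubated 7 days and read by MABA.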

Vero = experiment: Cytotoxicity against african green monkey Vero cells by microplate Alamar Blue assay; type: cell-based; conditions: Chlorocebus sabaeus
Outline: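 Cytotoxicity was measured on Vero cells in microplate Alamar Blue assay format.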

[5] = tested on: Mycobacterium tuberculosis; experiment: Antitubercular activity against drug-susceptible Mycobacterium tuberculosis V4207 by microplate Alamar Blue assay; type: functional
[6] = tested on: Mycobacterium tuberculosis; experiment: Antitubercular activity against Mycobacterium tuberculosis H37Rv after 21 days by spectrophotometric analysis; type: functional; conditions: 504 h
[7] = tested on: Mycobacterium tuberculosis; experiment: Antitubercular activity against Mycobacterium tuberculosis H37Rv; type: functional; outline: as §1

Cc1cc(C)c2cc(C(=O)N3CCCCC3)[nH]c2c1
MIC90 [1]: > 499 µM

Cc1cc(C)c2cc(C(=O)NC3CCCCCC3)[nH]c2c1
Selectivity Index [2]: >3600 | Ratio [3]: 5 | Activity [4]: inactive | IC50 (Vero): > 200 µM | MIC90 [5]: 0.11 µM (≈ 0.0313 µg/mL) | MIC90 [1]: 0.055 µM (≈ 0.0156 µg/mL)

Cc1cc(C)c2cc(C(=O)Nc3ccncc3)[nH]c2c1
MIC90 [1]: 240 µM (≈ 63.7 µg/mL)

Cc1cc(C)c2c(C(=O)NC3C4CC5CC(C4)CC3C5)c[nH]c2c1 (stereo not given)
MIC90 [1]: 200 µM (≈ 64.5 µg/mL)

O=C(NC12CC3CC(CC(C3)C1)C2)c1cc2cc(Cl)ccc2o1
MIC90 [1]: ≥ 388 µM

COc1cc2[nH]c(C(=O)NC34CC5CC(CC(C5)C3)C4)cc2cn1
MIC90 [1]: 1.5 µM (≈ 0.488 µg/mL)

Cc1cc(C)c2nc(C(=O)NC34CC5CC(CC(C5)C3)C4)[nH]c2c1
MIC90 [1]: 0.39 µM (≈ 0.126 µg/mL)

O=C(NC12CC3CC(CC(C3)C1)C2)c1cc2cc(Cl)ccc2[nH]1
MIC90 [1]: 0.38 µM (≈ 0.125 µg/mL)

Cc1ccc(NC(=O)c2cc3ccccc3[nH]2)cc1F
MIC90 [1]: 477 µM (≈ 128 µg/mL)

Cc1cc(C)c2cc(C(=O)NC34CC5CC(CC(C5)C3)C4)[nH]c2c1
Selectivity Index [2]: >16600 | Activity [4]: inactive | IC50 (Vero): > 200 µM | MIC90 [1]: 0.012 µM (≈ 0.00387 µg/mL)

NNC(=O)c1ccncc1 [ISONIAZID]
MIC90 [1]: 0.29 µM (≈ 0.0398 µg/mL)

O=C(NC1CCCCCCC1)c1cc2c(F)cc(F)cc2[nH]1
MIC90 [1]: 0.1 µM (≈ 0.0306 µg/mL)

COc1ccc2cc(C(=O)NC34CC5CC(CC(C5)C3)C4)[nH]c2c1
MIC90 [1]: 0.77 µM (≈ 0.25 µg/mL)

Cc1cc(C)c2cc(C(=O)NC3CCCCC3)n(C)c2c1
MIC90 [1]: 450 µM (≈ 128 µg/mL)

Cc1cc(C)c2cc(C(=O)NC3CCCCCCC3)[nH]c2c1
Selectivity Index [2]: 4100 | Activity [4]: Active | IC50 (Vero): 54 µM | MIC90 [5]: 0.026 µM (≈ 0.00776 µg/mL) | MIC90 [1]: 0.013 µM (≈ 0.00388 µg/mL)

CCCCCCNC(=O)c1cc2c(C)cc(C)cc2o1
MIC90 [1]: 59 µM (≈ 16.1 µg/mL)

O=[N+]([O-])c1cn2c(n1)OC[C@@H](OCc1ccc(OC(F)(F)F)cc1)C2 [PRETOMANID]
MIC90 [6]: 0.04 µM (≈ 0.0144 µg/mL)

Cc1cc(C)c2cc(C(=O)NC3CCCCCC3)oc2c1
MIC90 [1]: 56 µM (≈ 16 µg/mL)

Cc1cc(C)c2c(C(=O)NC3CCCCCC3)c[nH]c2c1
MIC90 [1]: 200 µM (≈ 56.9 µg/mL)

O=C(NC1CCCCCC1)c1cc2c(F)cc(F)cc2[nH]1
MIC90 [1]: 0.86 µM (≈ 0.251 µg/mL)

O=C(NC1CCCCCC1)c1cc2c(C(F)(F)F)cc(C(F)(F)F)cc2[nH]1
MIC90 [1]: 0.64 µM (≈ 0.251 µg/mL)

Cc1cc(C)c2cc(C(=O)NCC3CCCCC3)[nH]c2c1
IC50 (Vero): > 200 µM | MIC90 [1]: 0.88 µM (≈ 0.25 µg/mL)

Cc1cc(C)c2cc(C(=O)Nc3ccccc3)[nH]c2c1
IC50 (Vero): > 200 µM | MIC90 [1]: 3.8 µM (≈ 1 µg/mL)

O=C(NC1CCCCCCC1)c1cc2cc(Cl)ccc2o1
MIC90 [1]: 26 µM (≈ 7.95 µg/mL)

Cc1cc(C)c2cc(C(=O)NC3C4CC5CC(C4)CC3C5)[nH]c2c1 (stereo not given)
Selectivity Index [2]: >16600 | Activity [4]: inactive | IC50 (Vero): > 200 µM | MIC90 [1]: 0.012 µM (≈ 0.00387 µg/mL)

Cc1cc(C)c2cc(C(=O)NC3CCCCCCC3)oc2c1
MIC90 [1]: 27 µM (≈ 8.08 µg/mL)

Cc1cc(C)c2cc(C(=O)NC34CC5CC(CC(C5)C3)C4)oc2c1
MIC90 [1]: 3.1 µM (≈ 1 µg/mL)

Cc1cc(C)c2cc(C(=O)Nc3ccc(C)c(F)c3)[nH]c2c1
IC50 (Vero): > 200 µM | MIC90 [1]: 1.7 µM (≈ 0.504 µg/mL)

Cc1cc(C)c2nc(C(=O)NC3CCCCCCC3)[nH]c2c1
MIC90 [1]: 1.7 µM (≈ 0.509 µg/mL)

Cc1cc(C)c2cc(C(=O)NC3CCN(C(C)C)CC3)[nH]c2c1
MIC90 [1]: 204 µM (≈ 63.9 µg/mL)

Cc1cc(C)c2nc(C(=O)NC3CCCCCC3)[nH]c2c1
MIC90 [1]: > 224 µM

Cc1cc(C)c2c(C(=O)NC3CCCCCCC3)c[nH]c2c1
MIC90 [1]: 200 µM (≈ 59.7 µg/mL)

O=C(NC1CCCCC1)c1cc2ccccc2[nH]1
MIC90 [1]: > 528 µM

COc1nc2ccc(Br)cc2cc1[C@@H](c1ccccc1)[C@@](O)(CCN(C)C)c1cccc2ccccc12 [BEDAQUILINE]
MIC90 [7]: 0.05 µM (≈ 0.0278 µg/mL)

O=C(NC1CCCCCCC1)c1cc2c(C(F)(F)F)cc(C(F)(F)F)cc2[nH]1
MIC90 [1]: 0.04 µM (≈ 0.0163 µg/mL)

Cc1cc(C)c2cc(C(=O)NC3CCCN(C)CC3)[nH]c2c1 (stereo not given)
MIC90 [1]: 428 µM (≈ 128 µg/mL)

Cc1cc(C)c2nc(C(=O)NC3C4CC5CC(C4)CC3C5)[nH]c2c1 (stereo not given)
MIC90 [1]: 1.5 µM (≈ 0.485 µg/mL)

Cc1cc(C)c2cc(C(=O)NC3CCCCC3)[nH]c2c1
IC50 (Vero): > 200 µM | MIC90 [5]: 0.93 µM (≈ 0.251 µg/mL) | MIC90 [1]: 0.93 µM (≈ 0.251 µg/mL)

Cc1cc(C)c2cc(C(=O)NC3CCN(C)CC3)[nH]c2c1
MIC90 [1]: 448 µM (≈ 128 µg/mL)

O=C(NC12CC3CC(CC(C3)C1)C2)c1cc2ccc(O)cc2[nH]1
MIC90 [1]: 13 µM (≈ 4.04 µg/mL)

Cc1cc(C)c2cc(C(=O)NC3CC4CCC3C4)oc2c1 (stereo not given)
MIC90 [1]: 113 µM (≈ 32 µg/mL)

Cc1cc(C)c2cc(C(=O)NC3CC3)[nH]c2c1
MIC90 [1]: 561 µM (≈ 128 µg/mL)

Cc1cc(C)c2c(C(=O)NC34CC5CC(CC(C5)C3)C4)c[nH]c2c1
MIC90 [1]: 200 µM (≈ 64.5 µg/mL)

Cc1cc(C)c2cc(C(=O)N(C)C3CCCCC3)[nH]c2c1
MIC90 [1]: 450 µM (≈ 128 µg/mL)

COc1cc2[nH]c(C(=O)NC3CCCCCCC3)cc2cn1
MIC90 [1]: 6.6 µM (≈ 1.99 µg/mL)
